Data published in ChEMBL document CHEMBL1124777, “Specific bradycardic agents. 1. Chemistry, pharmacology, and structure-activity relationships of substituted benzazepinones, a-new class of compounds exerting antiischemic properties” (1990).
≈ marks a conversion by molar mass, not a printed value.

Legend:
Rattus norvegicus = experiment: Bradycardic activity measured as a percentage decrease of heart rate after 5 mg/kg intravenous administration in anesthetized rats; assay type: functional
Outline: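 Male Chbb:THOM rats (200–250 g) were anesthetized with pentobarbital sodium 50 mg/kg ip, with tracheal cannulation and artificial respiration. Heart rate was recorded continuously by an ECG-triggered beat-to-beat tachograph. Dose was 5 mg/kg iv via the jugular vein. Rate was read at 2, 5 and 20 min, and the reduction taken at 5 min.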

Felis catus [1] = experiment: Evaluated in vivo for bradycardic activity in anesthetized cat as a measure of % decrease of heart rate after 1 mg/Kg intravenous administration of the compound.; assay type: functional
[2] = Ratio between the EC30 values of atrial contractility and atrial rate; assay type: functional, Cardiac atrium
Outline: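 Isolated guinea pig atria (300–500 g, either sex) in modified Tyrode's gassed with 98% O2/2% CO2, resting tension 1 g, isometric recording. Rate measured in spontaneously beating atria at 37 °C after ≥30 min equilibration. Contractility (g) measured in left atria paced at 2.5 Hz (3 ms pulses, 1.5× threshold), 30 °C, 20 min equilibration. EC30 is the concentration lowering the predrug value by 30%.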

Cavia porcellus [3] = organism: Cavia porcellus; experiment: Evaluated in vitro for the effect on spontaneous rate in isolated guinea pig atria; assay type: functional
Outline: (§1)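 Spontaneously beating guinea pig atria (either sex, 300–500 g) were held in modified Tyrode's solution gassed with 98% O₂/2% CO₂, at 1 g resting tension and 37 °C. Equilibration lasted at least 30 min, until rate varied by no more than 5 beats/min. Recording was isometric. EC₃₀ is the concentration lowering predrug rate by 30%, given with 95% confidence limits.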

[4] = Ratio between the EC30 values of aortic contracture and atrial rate; assay type: functional, Cardiac atrium
Outline: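 Guinea pig atria (300–500 g, either sex) in modified Tyrode's gassed with 98% O2/2% CO2, resting tension 1 g. Rate measured in spontaneously beating atria at 37 °C after at least 30 min equilibration. Rabbit aortic strips contracted with 40 mM KCl plus 1.8 mM CaCl2 to a plateau. EC30 is the concentration relaxing the contracture, or lowering the predrug rate, by 30%.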

Cavia porcellus [5] = organism: Cavia porcellus; experiment: Evaluated in vitro for its effect on atrial contractility in electrically stimulated isolated guinea pig left atria; settings: Cardiac atrium
Felis catus [6] = experiment: Evaluated in vivo for bradycardic activity in anesthetized cat as a measure of percent decrease of heart rate after 1 mg/kg intravenous administration; assay type: functional
Oryctolagus cuniculus = organism: Oryctolagus cuniculus; experiment: Evaluated in vitro for the effect on K+ induced aortic contraction in isolated aortic strips of rabbit; assay type: functional; settings: Aorta
Cavia porcellus [7] = organism: Cavia porcellus; experiment: Evaluated in vitro for the effect on spontaneous atrial rate in isolated guinea pig atria; assay type: functional; settings: Cardiac atrium; outline: as §1

COc1ccc(CCN(CCCN2CCc3cc(OC)c(OC)cc3CC2=O)CCc2ccc(OC)c(OC)c2)cc1OC
Decrease (Rattus norvegicus): -28%

COc1ccc(CCSCCCN2CCc3cc(OC)c(OC)cc3CC2=O)cc1OC
Decrease (Rattus norvegicus): 1%

COc1cc2c(cc1OC)CC(=O)N(CCCN(C)CCc1c(Cl)cccc1Cl)CC2.Cl.Cl.Cl.Cl
Decrease (Rattus norvegicus): -13%

COc1cc2c(cc1OC)CC(=O)N(CCCN(C)CCc1ccc(N(C)C)cc1)CC2.Cl.Cl
Decrease (Rattus norvegicus): -60%

COc1cc2c(cc1OC)CC(=O)N(CCCN(C)CCc1ccccc1)CC2.Cl.Cl
Decrease (Rattus norvegicus): -52%

COc1cc2c(cc1OC)CC(=O)N(CCCN(C)CCc1ccc(C(C)(C)C)cc1)CC2.Cl.Cl
Decrease (Rattus norvegicus): -58%

COc1ccc(CC[S+]([O-])CCCN2CCc3cc(OC)c(OC)cc3CC2=O)cc1OC (stereo not drawn)
Decrease (Rattus norvegicus): -4%

COc1cc2c(cc1O)CC(=O)N(CCCN(C)CCc1ccc(OC)c(OC)c1)CC2
Decrease (Rattus norvegicus): -29%

COc1cc2c(cc1OC)CC(=O)N(CCCN(C)CCc1ccc(OCc3ccccc3)cc1)CC2
Decrease (Rattus norvegicus): -27%

COc1ccc(CCN(CCCN2CCc3cc(OC)c(OC)cc3CC2=O)C(C)=O)cc1OC
Decrease (Rattus norvegicus): -3%

COc1ccc(NCCCN(C)CCCN2CCc3cc(OC)c(OC)cc3CC2=O)cc1OC
Decrease (Rattus norvegicus): -51%

COc1cc2c(cc1OC)CC(=O)N(CCCN(C)CCc1ccc(N)cc1)CC2
Decrease (Rattus norvegicus): -30%

CCOC(=O)N(CCCN1CCc2cc(OC)c(OC)cc2CC1=O)CCc1ccc(OC)c(OC)c1
Decrease (Rattus norvegicus): -8%

COc1ccc(CN(C)CCCN2CCc3cc(OC)c(OC)cc3CC2=O)cc1OC
Decrease (Rattus norvegicus): -26%

CCCCOc1ccc(CCN(C)CCCN2CCc3cc(OC)c(OC)cc3CC2=O)cc1
Decrease (Rattus norvegicus): -55%

COc1ccc(N(C)CCCN2CCc3cc(OC)c(OC)cc3CC2=O)cc1OC
Decrease (Rattus norvegicus): -17%

COc1ccc(CC[N+](C)(C)CCCN2CCc3cc(OC)c(OC)cc3CC2=O)cc1OC.[I-]
Decrease (Rattus norvegicus): -9%

COc1ccc(NCCN(C)CCCN2CCc3cc(OC)c(OC)cc3CC2=O)cc1OC
Decrease (Rattus norvegicus): -39%

COc1ccc(CCN(C)CC(O)CN2CCc3cc(OC)c(OC)cc3CC2=O)cc1OC (stereo not drawn)
Decrease (Rattus norvegicus): -28%

COc1ccc(CCN(C)CCCN2CCCc3cc(OC)c(OC)cc3C2=O)cc1OC
Decrease (Felis catus [1]): -8%

COc1ccc(CCS(=O)(=O)CCCN2CCc3cc(OC)c(OC)cc3CC2=O)cc1OC
Decrease (Rattus norvegicus): -1%

COc1ccc(CCN(C)CCCN2CCc3cc(O)c(O)cc3CC2=O)cc1OC
Decrease (Rattus norvegicus): -30%

COc1cc2c(cc1OC)CC(=O)N(CCCN(C)CCc1ccc(Cl)cc1)CC2.Cl
Decrease (Rattus norvegicus): -55%

COc1ccc2c(c1)CC(=O)N(CCCN(C)CCc1ccc(OC)c(OC)c1)CC2.Cl.Cl
Decrease (Rattus norvegicus): -44%

COc1ccc(CCN(C)CC(C)CN2CCc3cc(OC)c(OC)cc3CC2=O)cc1OC.Cl (stereo not drawn)
Decrease (Rattus norvegicus): -43%

COc1ccc(CCN(C)CCCN2CCc3ccc(OC)c(OC)c3CC2=O)cc1OC.Cl
Decrease (Rattus norvegicus): -34%

COc1ccc(SCCCN(C)CCCN2CCc3cc(OC)c(OC)cc3CC2=O)cc1OC.Cl
Decrease (Rattus norvegicus): -47%

COc1ccc(CCN(C)CCCN2CCc3cc(C)c(C)cc3CC2=O)cc1OC.Cl.Cl
Decrease (Rattus norvegicus): -49%

COc1ccc(CCN(C)CCCN2CCc3cc4c(cc3CC2=O)OCCO4)cc1OC.Cl
Decrease (Rattus norvegicus): -49%

COc1ccc2c(c1)CCN(CCCN(C)CCc1ccc(OC)c(OC)c1)C(=O)C2.Cl
Decrease (Rattus norvegicus): -31%

COc1cc2c(cc1OC)CC(=O)N(CCCN(C)CCc1cc(OC)c(OC)c(OC)c1)CC2.Cl
Decrease (Rattus norvegicus): -21%

COc1cc2c(cc1OC)CC(=O)N(CCCN(C)CCc1ccc(O)cc1)CC2.Cl
Decrease (Rattus norvegicus): -33%

COc1cc2c(cc1O)CCN(CCCN(C)CCc1ccc(OC)c(OC)c1)C(=O)C2.Cl
Decrease (Rattus norvegicus): -47%

COc1ccc(CCN(C)CCCN2CCc3cc(OC)c(OC)cc3C2=O)cc1OC.Cl
Decrease (Felis catus [1]): -29%

COc1ccc(CCN(C)CCCN2CCc3cc4c(cc3CC2=O)OCO4)cc1OC.Cl
Decrease (Rattus norvegicus): -42%

COc1ccc(CCN(C)CCCN2CCc3cc(OC)c(OC)cc3CC2=O)cc1.Cl
Decrease (Rattus norvegicus): -42%

COc1cc(OC)c(CCN(C)CCCN2CCc3cc(OC)c(OC)cc3CC2=O)c(OC)c1.Cl
Decrease (Rattus norvegicus): -25%

COc1ccc(SCCN(C)CCCN2CCc3cc(OC)c(OC)cc3CC2=O)cc1OC.Cl
Decrease (Rattus norvegicus): -44%

COc1ccc(CCN(C)CCCN2Cc3cc(OC)c(OC)cc3C2=O)cc1OC.Cl
Ratio [2]: 154 | EC30 (Cavia porcellus [3]): 0.608 µg/mL | Ratio [4]: 35 | EC30 (Cavia porcellus [5]): 93.6 µg/mL | Decrease (Felis catus [6]): -16% | EC30 (Oryctolagus cuniculus): 21.3 µg/mL

COc1cc2c(cc1OC)CC(=O)N(CCCN(C)CCc1ccc([N+](=O)[O-])cc1)CC2.Cl
Decrease (Rattus norvegicus): -41%

COc1ccc(CCCCCN(C)CCCN2CCc3cc(OC)c(OC)cc3CC2=O)cc1OC.Cl
Decrease (Rattus norvegicus): -36%

COc1ccc(OCCCCN(C)CCCN2CCc3cc(OC)c(OC)cc3CC2=O)cc1OC.Cl
Decrease (Rattus norvegicus): -37%

COc1ccc(CCCCN(C)CCCN2CCc3cc(OC)c(OC)cc3CC2=O)cc1OC.Cl
Decrease (Rattus norvegicus): -46%

COc1ccc(CCCN(C)CCCN2CCc3cc(OC)c(OC)cc3CC2=O)cc1OC.Cl
Decrease (Rattus norvegicus): -55%

COc1ccc(CCNCCCN2CCc3cc(OC)c(OC)cc3CC2=O)cc1OC.Cl
Decrease (Rattus norvegicus): -66%

C=CCN(CCCN1CCc2cc(OC)c(OC)cc2CC1=O)CCc1ccc(OC)c(OC)c1.Cl
Decrease (Rattus norvegicus): -65%

COc1ccc(CCN(C)CCCN2CCc3ccccc3CC2=O)cc1OC.Cl
Decrease (Rattus norvegicus): -35%

COc1cc2c(cc1OC)CC(=O)N(CCCN(C)CCc1ccc(OS(C)(=O)=O)cc1)CC2.Cl
Decrease (Rattus norvegicus): -46%

COc1ccc(OCCCN(C)CCCN2CCc3cc(OC)c(OC)cc3CC2=O)cc1OC.Cl
Decrease (Rattus norvegicus): -63%

COc1ccc(OCCN(C)CCCN2CCc3cc(OC)c(OC)cc3CC2=O)cc1OC.Cl
Decrease (Rattus norvegicus): -59%

COc1ccc(CCN(C)CCN2CCc3cc(OC)c(OC)cc3CC2=O)cc1OC.Cl
Decrease (Rattus norvegicus): -13%

COc1cc2c(cc1OC)CC(=O)N(CCCN(C)CCc1ccc(Cl)c(Cl)c1)CC2.Cl.Cl
Decrease (Rattus norvegicus): -47%

CCCN(CCCN1CCc2cc(OC)c(OC)cc2CC1=O)CCc1ccc(OC)c(OC)c1.Cl
Decrease (Rattus norvegicus): -56%

COc1ccc(CCN(C)CCCCN2CCc3cc(OC)c(OC)cc3CC2=O)cc1OC.Cl
Decrease (Rattus norvegicus): -33%

COc1ccc(CCN(C)CCCN2CCc3c(OC)ccc(OC)c3CC2=O)cc1OC.Cl
Decrease (Rattus norvegicus): -21%

COc1ccc(CCN(C)CCCN2CCc3c(C)c(C)c(C)c(C)c3CC2=O)cc1OC.Cl
Decrease (Rattus norvegicus): -41%

COc1ccc(CCN(C)CCC[C@@](C#N)(c2ccc(OC)c(OC)c2)C(C)C)cc1OC [(S)-VERAPAMIL]
Ratio [2]: 0.88 | Ratio [4]: 0.409 | EC30 (Cavia porcellus [5]): 0.0611 µg/mL (≈ 0.134 µM) | EC30 (Oryctolagus cuniculus): 0.0284 µg/mL (≈ 0.0625 µM) | EC30 (Cavia porcellus [7]): 0.0694 µg/mL (≈ 0.153 µM)

COc1ccc([C@@H]2Sc3ccccc3N(CCN(C)C)C(=O)[C@@H]2OC(C)=O)cc1 [DILTIAZEM]
Ratio [2]: 19.5 | Ratio [4]: 0.53 | EC30 (Cavia porcellus [5]): 2.73 µg/mL (≈ 6.59 µM) | EC30 (Oryctolagus cuniculus): 0.0741 µg/mL (≈ 0.179 µM) | EC30 (Cavia porcellus [7]): 0.14 µg/mL (≈ 0.338 µM)

COC(=O)C1=C(C)NC(C)=C(C(=O)OC)C1c1ccccc1[N+](=O)[O-] [NIFEDIPINE]
Ratio [2]: 0.135 | Ratio [4]: 0.036 | EC30 (Cavia porcellus [5]): 0.0149 µg/mL (≈ 0.043 µM) | EC30 (Oryctolagus cuniculus): 0.00397 µg/mL (≈ 0.0115 µM) | EC30 (Cavia porcellus [7]): 0.11 µg/mL (≈ 0.318 µM)

COc1ccc(CCN(C)CCCN2CCc3cc(OC)c(OC)cc3CC2=O)cc1OC.Cl [ZATEBRADINE HYDROCHLORIDE]
Decrease (Rattus norvegicus): -56% | Ratio [2]: 3600 | Ratio [4]: 500 | EC30 (Cavia porcellus [5]): 108 µg/mL | EC30 (Oryctolagus cuniculus): 15 µg/mL | Decrease (Felis catus [1]): -56% | EC30 (Cavia porcellus [7]): 0.03 µg/mL
